Results collected from several papers.
Protocols differ between the studies behind these lines.
Observed: cell growth or viability

SMILES	cell line	assay	setting	endpoint	value
Cc1n[nH]c2ccc3nc(-c4ccc(C(=O)NCCN5CCCC5)cc4)c4c(c3c12)CCCC4	MV4-11	resazurin	72 h	GI50	428 nM
O=C(OCc1ccccc1)n1nc(-c2ccc(CO)o2)c2ccccc21	RBE	ATP luminescence	46 µM, 72 h	inhibition	55%
O=C(NO)c1ccc(CC(=O)N(CCO)c2ccccc2)cc1	HBL1	ATP luminescence	0.5 µM, 5 days	viability	117%
CN(C)CCN(C)C(=O)c1ccc(-c2nc3ccc4[nH]ncc4c3c3c2CCCCC3)cc1	MV4-11	resazurin	72 h	GI50	383 nM
CC(=O)OC[C@H]1O[C@@H](n2cnc(N)nc2=O)[C@H](OC(C)=O)[C@@H]1OC(C)=O	HBL1	ATP luminescence	1 µM, 5 days	viability	94.3%
O=C(NCCCN1CCCCC1)c1ccc(-c2nc3ccc4[nH]ncc4c3c3c2CCCC3)cc1	MV4-11	resazurin	72 h	GI50	2400 nM
COC(=O)CNC(=O)C(=O)OC	HBL1	ATP luminescence	0.5 µM, 5 days	viability	113%
CCN(Cc1ccc(C)cc1)c1ccc(CO)c(Cl)c1	RBE	ATP luminescence	46 µM, 72 h	inhibition	95%
CC(C)(C)[C@H](N)C(=O)Nc1ccccc1/N=c1\cc(-c2ccc3c(c2)OCCO3)oc2cc(F)ccc12	MDA-MB-468	CCK-8	1 µM	inhibition	-0.62%
C[C@H](Nc1ccc2c(c1)OCCn1cc(N3C(=O)OC[C@H]3C(F)F)nc1-2)C(N)=O	MDA-MB-361	ATP luminescence	5 days	EC50	7.5 nM
OCc1ccc(-c2nn(Cc3ccccc3)c3ccccc23)s1	RBE	ATP luminescence	46 µM, 72 h	inhibition	30%
CN(C)CCNC(=O)c1ccc(-c2nc3ccc4[nH]ncc4c3c3c2CCCC3)cc1	MV4-11	resazurin	72 h	GI50	25 nM
OCc1ccc(-c2nn(Cc3ccccc3F)c3ccccc23)o1	RBE	ATP luminescence	46 µM, 72 h	inhibition	68%
O=C(NCCc1ccccn1)c1ccc(-c2nc3ccc4[nH]ncc4c3c3c2CCCC3)cc1	MV4-11	resazurin	72 h	GI50	1000 nM
NCCC(=O)Nc1cccc(/N=c2\cc(-c3ccc4c(c3)OCO4)oc3ccccc23)c1	MDA-MB-468	CCK-8	1 µM	inhibition	3.6%
CCN(Cc1c(F)cccc1OC)c1ccc(CO)c(Cl)c1	RBE	ATP luminescence	46 µM, 72 h	inhibition	65%
NCC(=O)Nc1ccccc1/N=c1\cc(-c2ccc3c(c2)OCCO3)oc2cc(F)ccc12	MDA-MB-468	CCK-8	1 µM	inhibition	11.8%
COc1cccc(Cn2nc(-c3ccc(CN)o3)c3ccccc32)c1	RBE	ATP luminescence	46 µM, 72 h	inhibition	78%
COc1ccc2/c(=N/c3ccccc3NC(=O)N3CCOCC3)cc(-c3ccc4c(c3)OCCO4)oc2c1	MDA-MB-468	CCK-8	1 µM	inhibition	18.7%
CN(C)CCNC(=O)c1ccc(-c2nc3ccc4[nH]ncc4c3c3c2CCCCC3)cn1	MV4-11	resazurin	72 h	GI50	146 nM
NCC(=O)Nc1ccccc1/N=c1\cc(-c2ccc3c(c2)OCO3)oc2ccccc12	MDA-MB-468	CCK-8	1 µM	inhibition	3.86%
Cc1n[nH]c2ccc3nc(-c4ccc(C(=O)N(C)CCN(C)C)cc4)c4c(c3c12)CCCCC4	MV4-11	resazurin	72 h	GI50	522 nM
O=C(Nc1ccccc1/N=c1\cc(-c2ccc3c(c2)OCCO3)oc2cc(F)ccc12)N1CCOCC1	MDA-MB-468	CCK-8	1 µM	inhibition	-2.71%
OCc1ccc(-c2nn(Cc3ccccc3)c3ccccc23)o1	RBE	ATP luminescence	46 µM, 72 h	inhibition	75%
NCC(=O)Nc1ccccc1/N=c1\cc(-c2ccc3c(c2)OCO3)oc2c([N+](=O)[O-])cccc12	MDA-MB-468	CCK-8	1 µM	inhibition	5.28%
CCN(Cc1ccccc1C)c1ccc(CO)c(Cl)c1	RBE	ATP luminescence	46 µM, 72 h	inhibition	87%
Nc1nc2ccc(-c3c/c(=N\c4ccccc4NC(=O)CCN4CCOCC4)c4ccccc4o3)cc2o1	MDA-MB-468	CCK-8	1 µM	inhibition	0.34%
COCCCNC(=O)c1ccc(-c2nc3ccc4[nH]ncc4c3c3c2CCCC3)cc1	MV4-11	resazurin	72 h	GI50	2900 nM
